Experimental data collected from several papers.
Lines come from different studies, so protocols differ. ≈ marks a conversion by molar mass, not a printed value.
Organism: Streptococcus pneumoniae

The MBC of `COc1cc(Cc2cnc(N)nc2N)cc(OC)c1OC` is reported as 0.25 µg/mL (≈ 0.861 µM) (microbial killing; broth dilution; 48 h).
`CN(C)c1ccc(-c2ccc3cc4c(c(O)c3c2)C(=O)C2=C(O)[C@]3(O)C(=O)C(C(N)=O)=C(O)[C@@H](N(C)C)[C@@H]3C[C@@H]2C4)cc1` gave an MIC of 32 µg/mL (≈ 54.8 µM) (microbial growth; broth dilution; ATCC49619).
The MIC90 of `CC[C@H]1OC(=O)[C@H](C)[C@@H](O[C@H]2C[C@@](C)(OC)[C@@H](O)[C@H](C)O2)[C@H](C)[C@@H](O[C@@H]2O[C@H](C)C[C@H](N(C)C)[C@H]2O)[C@](C)(OC)C[C@@H](C)C(=O)[C@H](C)[C@@H](O)[C@]1(C)O` is reported as 256 µg/mL (≈ 342 µM) (microbial growth).
`O=C(O)CN1C(=O)/C(=C/c2c3ccccc3c(-c3ccc(N(c4ccccc4)c4ccccc4)cc3)c3ccccc23)NC1=S` has an MBC of greater than 1000 µg/mL (microbial killing; broth dilution; ATCC49619).
With `CN(C)c1cc(CNCC(C)(C)C)c(O)c2c1C[C@H]1C[C@H]3[C@H](N(C)C)C(O)=C(C(N)=O)C(=O)[C@@]3(O)C(O)=C1C2=O` the MIC was less than 0.06 µg/mL (microbial growth; 157E).
For `CN(C)[C@@H]1C(O)=C(C(N)=O)C(=O)[C@@]2(O)C(O)=C3C(=O)c4c(cc5ccc(-c6cccnc6)cc5c4O)C[C@H]3C[C@@H]12`, the MIC was 32 µg/mL (≈ 59.1 µM) (microbial growth; broth dilution; ATCC49619).
For `O=c1[nH]cc(F)c(=O)[nH]1`, the MBC was 0.25 µg/mL (≈ 1.92 µM) (microbial killing; broth dilution; 48 h).
With `O=C(O)CN1C(=O)/C(=C/c2ccc(-c3ccc(N(c4ccccc4)c4ccccc4)cc3)cc2)SC1=S` the MBC was 500 µg/mL (≈ 957 µM) (microbial killing; broth dilution; ATCC49619).
